In ChEMBL document CHEMBL1157635, “Synthesis, radiofluorination, and hypoxia-selective studies of FRAZ: A configurational and positional analogue of the clinical hypoxia marker, [18F]-FAZA” (Bioorg Med Chem, 2010):

How the values were obtained:
[1] = tested on: 143B; test: Toxicity in human 143B cells at < 10 mM assessed as reduction of cell survival after 72 hrs by MTT assay; assay type: cell-based
Summary of the method: (§1)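 Exponentially growing cells seeded at 8 × 10² cells/well and pre-incubated 24 h at 37 °C (5% CO2). Compound added in growth medium over 10^-7 to 10^-3 M, with medium-only controls, for 72 h. MTT then added for 4 h, formazan dissolved in DMSO and absorbance read at 540 nm.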

[2] = Toxicity in Kirsten virus transformed mouse KBALB-STK cells at < 10 mM assessed as reduction of cell survival after 72 hrs by MTT assay; assay type: cell-based; summary of the method: as §1
[3] = Toxicity in human 143B-LTK cells at < 10 mM assessed as reduction of cell survival after 72 hrs by MTT assay; assay type: cell-based; summary of the method: as §1
[4] = tested on: EMT6; test: Toxicity in mouse EMT6 cells at < 10 mM assessed as reduction of cell survival after 72 hrs by MTT assay; assay type: cell-based; conditions: emt6, 72 h; summary of the method: as §1
[5] = Partition coefficient, log P by HPLC; assay type: physicochemical; conditions: octanol/water
Summary of the method: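 Reverse-phase analytical HPLC with a gradient solvent system. Retention time compared with IAZA, FAZA and AZA standards, and P interpolated from a plot.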

[6] = tested on: EMT6; test: Toxicity in mouse EMT6 cells at 1 mM assessed as reduction of cell survival after 72 hrs by MTT assay; assay type: cell-based; conditions: emt6, 72 h, 1000 µM; summary of the method: as §1
[7] = tested on: HCT-116; test: Hypoxia radiosensitization activity in human HCT116 cells assessed as sensitizer enhancement ratio at 100 uM after 24 hrs by [60]Co X-ray source based clonogenic survival assay; assay type: functional
Summary of the method: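 HCT-116 cells pre-incubated 20 h, then exposed to 100 µM (from 10 mM stock in 95% ethanol) for 24 h. Hypoxic dishes degassed by six vacuum/N2 cycles, normoxic kept in air, then shaken 30 min. Irradiated with 60Co at 0–20 Gy. Cells replated and grown 10–14 days at 37 °C, colonies stained, surviving fractions counted, triplicate.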

[8] = Toxicity in Kirsten virus transformed mouse KBALB cells at < 10 mM assessed as reduction of cell survival after 72 hrs by MTT assay; assay type: cell-based; summary of the method: as §1

logP [5]	Structure (SMILES)	Activity [1]	Activity [2]	Activity [3]	Activity [4]	Activity [6]	Ratio [7]	Activity [8]
1.08	O=[N+]([O-])c1nccn1[C@H]1O[C@H](CO)[C@@H](O)[C@H]1F	Non-toxic	Non-toxic	Non-toxic	Non-toxic	Non-toxic	1.4	Non-toxic
1.1	O=[N+]([O-])c1nccn1[C@H]1O[C@H](CF)[C@@H](O)[C@@H]1O						1.25	
